Drawing on ChEMBL document CHEMBL3259569 (J Med Chem, 2014), this text covers IC50, Activity and bioavailability for 9 compounds.

Active and inactive are the calls of the source. The rule behind the calls is not given here.

The subject of one series is A549. Description: Cytotoxicity against human A549 cells by MTT assay. The series is classed as functional, cell-based. (Tetrazolium dyes change colour on reduction, which living cells bring about.)
In series [1] the test system is HCT-116. Nature of the series: Induction of apoptosis in human HCT116 cells assessed as accumulation at sub-G1 phase at 1 uM by propidium iodide staining-based flow cytometric analysis. The series is classed as functional, cell-based. The conditions noted are these: TDE = time-dependent effect. The procedure, abridged: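 HCT116 cells exposed to 1 μM compound for varying time intervals; sub-G1 population quantified by flow cytometry.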

The subject of series [2] is HCT-116. Description: Induction of apoptosis in human HCT116 cells assessed as accumulation at sub-G1 phase after 24 hrs by propidium iodide staining-based flow cytometric analysis. The series is classed as functional, cell-based. The procedure, abridged:
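HCT116 cells treated with indicated concentrations for 24 h; DNA content analyzed by flow cytometry for cell cycle distribution and sub-G1 fraction; means of at least three independent experiments.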
In general terms: In flow cytometry, cells or beads pass a laser one at a time.

Series [3] can be described thus: Oral bioavailability in ICR mouse at 10 mg/kg by LC-MS/MS analysis. In kind it is ADME, organism-based. The conditions noted are these: in vivo.
Series [4] in a line: Cytotoxicity against human H460 cells by MTT assay. The series is classed as functional, cell-based. Particulars: NCI-H460. The procedure, abridged: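 Antiproliferative IC50 in H460 cells; mean ± SD of at least three independent experiments.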
Series [5] deals with HCT-116. Description: Induction of apoptosis in human HCT116 cells assessed as increase in p53 protein level at 0.1 to 3 uM after 24 hrs by immunoblotting analysis. The series is classed as functional, cell-based. A general note: Immunoblotting shows a protein as a band on a membrane.
The subject of a further series is KB. Nature of the series: Cytotoxicity against human KB cells by MTT assay. In kind it is functional, cell-based.
Series [6] concerns HCT-116. Nature of the series: Cytotoxicity against human HCT116 cells by MTT assay. In kind it is functional, cell-based.
The next series concerns PC-3. Description: Cytotoxicity against human PC3 cells by MTT assay. In kind it is functional, cell-based.
The next series addresses Histone deacetylase. Description: Inhibition of HDAC in human HeLa cell nuclear extract using Boc-Lys(Ac)-AMC as substrate after 30 mins by fluorimetric analysis. The series is classed as protein assay.
The target of series [7] is T1, Protein deacetylase HDAC6 (Homo sapiens, UniProt Q9UBN7).
T1 sequence (Q9UBN7 whole entry): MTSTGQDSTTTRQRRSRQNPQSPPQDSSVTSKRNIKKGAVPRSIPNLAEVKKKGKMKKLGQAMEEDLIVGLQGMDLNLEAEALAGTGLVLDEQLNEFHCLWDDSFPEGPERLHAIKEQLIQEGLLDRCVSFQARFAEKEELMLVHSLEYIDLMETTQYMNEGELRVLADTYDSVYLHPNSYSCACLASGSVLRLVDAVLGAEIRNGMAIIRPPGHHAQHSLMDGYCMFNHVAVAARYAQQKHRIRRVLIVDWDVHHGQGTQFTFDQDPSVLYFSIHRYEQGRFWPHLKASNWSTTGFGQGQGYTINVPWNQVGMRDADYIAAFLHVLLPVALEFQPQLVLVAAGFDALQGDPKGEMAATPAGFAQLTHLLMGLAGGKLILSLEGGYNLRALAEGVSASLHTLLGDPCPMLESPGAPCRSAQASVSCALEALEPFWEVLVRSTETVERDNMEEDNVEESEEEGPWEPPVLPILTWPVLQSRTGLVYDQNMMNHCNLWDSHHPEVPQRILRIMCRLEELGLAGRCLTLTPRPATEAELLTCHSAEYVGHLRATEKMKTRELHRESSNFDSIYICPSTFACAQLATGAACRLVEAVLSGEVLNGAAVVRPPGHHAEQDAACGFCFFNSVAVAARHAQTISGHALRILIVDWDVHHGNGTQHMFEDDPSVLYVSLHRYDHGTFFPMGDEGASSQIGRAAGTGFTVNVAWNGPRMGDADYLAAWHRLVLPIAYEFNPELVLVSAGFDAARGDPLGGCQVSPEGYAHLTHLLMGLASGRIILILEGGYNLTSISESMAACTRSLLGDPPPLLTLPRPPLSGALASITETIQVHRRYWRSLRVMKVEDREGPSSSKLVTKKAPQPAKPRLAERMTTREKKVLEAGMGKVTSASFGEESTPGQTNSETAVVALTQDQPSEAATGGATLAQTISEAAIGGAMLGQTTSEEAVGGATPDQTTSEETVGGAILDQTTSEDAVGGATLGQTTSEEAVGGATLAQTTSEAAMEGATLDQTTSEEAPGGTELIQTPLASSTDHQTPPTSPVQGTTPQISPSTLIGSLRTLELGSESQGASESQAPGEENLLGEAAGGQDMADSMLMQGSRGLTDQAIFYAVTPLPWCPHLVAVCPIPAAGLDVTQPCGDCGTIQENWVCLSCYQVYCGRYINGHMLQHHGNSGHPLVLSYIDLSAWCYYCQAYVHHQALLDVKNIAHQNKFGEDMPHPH
Nature of the series: Inhibition of HDAC6 (unknown origin) using RHKK(Ac) (379 to 382) p53 peptide as substrate by fluorescence assay.

The next series has as its target Histone deacetylase 1 (Homo sapiens, UniProt Q13547). Nature of the series: Inhibition of HDAC1 (unknown origin) using RHKK(Ac) (379 to 382) p53 peptide as substrate by fluorescence assay.

Chain of Histone deacetylase 1 (Q13547 whole entry): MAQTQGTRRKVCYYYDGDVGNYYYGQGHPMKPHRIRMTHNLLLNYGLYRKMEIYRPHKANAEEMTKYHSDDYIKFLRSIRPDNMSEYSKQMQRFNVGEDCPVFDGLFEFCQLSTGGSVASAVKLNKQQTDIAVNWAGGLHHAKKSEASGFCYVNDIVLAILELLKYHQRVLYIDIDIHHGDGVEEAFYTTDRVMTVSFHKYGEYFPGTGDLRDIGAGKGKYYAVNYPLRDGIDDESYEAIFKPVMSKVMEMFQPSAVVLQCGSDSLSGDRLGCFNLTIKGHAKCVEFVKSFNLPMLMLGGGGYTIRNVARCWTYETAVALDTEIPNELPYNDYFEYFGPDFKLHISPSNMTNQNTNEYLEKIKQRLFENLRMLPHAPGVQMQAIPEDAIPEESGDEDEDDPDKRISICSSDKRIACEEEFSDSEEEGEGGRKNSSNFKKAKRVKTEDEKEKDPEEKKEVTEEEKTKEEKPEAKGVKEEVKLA

Consider `O=C(CCCCCCC(=O)Nc1ccccc1)NO` [VORINOSTAT], for which the IC50 (usually the midpoint of a concentration-inhibition curve) in the series on A549 stood at 1.54 µM; in [4], 0.82 µM. In addition, the Activity result in the series on HCT-116 [1] is “tde”; with HCT-116 [2], “Dose-dependent effect”. For the same compound, the bioavailability (usually the share of a dose that reaches the circulation, judged against a reference dose that is usually intravenous) in [3] stood at 8.33%. The outcome with HCT-116 [5] was inactive.

For the compound `O=C(/C=C/c1cccc(S(=O)(=O)n2ccc3ccccc32)c1)NO`, the IC50 with KB is 2.92 µM; in series [4] it was 3.01 µM; with HCT-116 [6], 2.47 µM; in the series on PC-3, 4.01 µM; at Histone deacetylase, 0.51 µM.

Take `O=C(/C=C/c1cccc(S(=O)(=O)n2ccc3ccncc32)c1)NO`: the IC50 with KB came out at 0.61 µM; in [7], 0.28 µM; in series [4], 0.56 µM; with HCT-116 [6] it was 1.21 µM; on Histone deacetylase 1, 4.85 µM; in the series on PC-3, 1.11 µM. Further, the IC50 against Histone deacetylase is 0.48 µM.

Take `O=C(/C=C/c1ccc(S(=O)(=O)n2ccc3cccnc32)cc1)NO`: the IC50 with KB worked out at 0.87 µM; in series [4], 0.91 µM; in the series on HCT-116 [6], 1.01 µM; in the series with PC-3 it was 1.24 µM; on Histone deacetylase it was 0.24 µM.

For `O=C(/C=C/c1cccc(S(=O)(=O)n2ncc3ccccc32)c1)NO`, the IC50 is 1.26 µM in the series with KB; 1.21 µM in series [4]; 1.12 µM with HCT-116 [6]; 3.21 µM in the series with PC-3; 0.23 µM against Histone deacetylase.

Turning to `O=C(/C=C/c1ccc(S(=O)(=O)n2ncc3ccccc32)cc1)NO`, the IC50 with KB is 1.83 µM; in series [4] it was 2.79 µM; in the series with HCT-116 [6] it was 3.34 µM; in the series on PC-3, 3.36 µM; on Histone deacetylase, 0.5 µM.

Regarding `O=C(/C=C/c1ccc(S(=O)(=O)N2CCc3cccnc32)cc1)NO`, the IC50 in the series on KB came out at 1.52 µM; in series [4], 1.98 µM; with HCT-116 [6], 1.73 µM; with PC-3, 3.64 µM; on Histone deacetylase, 0.85 µM.

As to `O=C(/C=C/c1ccc(S(=O)(=O)n2ccc3ccncc32)cc1)NO`, the concentration for half-maximal inhibition (IC50) with KB came out at 1.24 µM; in [4], 1.67 µM; in the series with HCT-116 [6] it was 1.92 µM; in the series on PC-3, 1.97 µM; against Histone deacetylase, 0.56 µM.

For the compound `O=C(/C=C/c1cccc(S(=O)(=O)N2CCc3cccnc32)c1)NO`, the IC50 with KB amounted to 1.29 µM; in series [4], 1.82 µM; in the series with HCT-116 [6], 2.04 µM; in the series with PC-3 it was 4.11 µM; on Histone deacetylase, 0.6 µM.
